Values after ≈ are worked out from the molar mass of the structure shown. Active and inactive are the calls of the source. The rule behind the calls is not given here.
Experiments:
[1] = biological target: T1, Enoyl-[acyl-carrier-protein] reductase [NADH] (Mycobacterium tuberculosis, UniProt P9WGR1); experiment: Noncompetitive inhibition of Mycobacterium tuberculosis InhA using DD-CoA as substrate assessed as inhibition constant for enzyme-substrate-inhibitor ternary complex in presence of varying concentrations of NADH by double reciprocal plot analysis
T1 sequence (P9WGR1 whole entry): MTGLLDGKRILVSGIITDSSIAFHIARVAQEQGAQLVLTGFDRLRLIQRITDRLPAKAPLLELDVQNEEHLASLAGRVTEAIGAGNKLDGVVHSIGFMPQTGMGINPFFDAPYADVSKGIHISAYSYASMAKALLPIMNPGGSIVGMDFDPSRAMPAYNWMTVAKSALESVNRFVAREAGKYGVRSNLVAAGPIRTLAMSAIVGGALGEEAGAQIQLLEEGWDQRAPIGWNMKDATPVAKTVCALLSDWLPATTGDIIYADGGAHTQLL

[2] = Selectivity index, ratio of CC50 for human HepG2 cells by neutral red uptake assay to MIC for pan-sensitive Mycobacterium tuberculosis H37Rv ATCC 27294; assay type: toxicity; conditions: read-out: Selectivity Index
[3] = test system: Staphylococcus aureus; experiment: Antibacterial activity against Staphylococcus aureus ATCC 25923 assessed as inhibition of bacterial growth at 20 uM by broth microdilution method; assay type: functional, organism-based
Summary of the method: (§1)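 Broth microdilution in triplicate against a small bacterial panel, with compounds tested at 20 μM for growth inhibition.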

[4] = biological target: T1, Enoyl-[acyl-carrier-protein] reductase [NADH]; experiment: Inhibition of Mycobacterium tuberculosis InhA-catalysed chemical reaction in presence of NADH measured for 1 min by UV/Visible spectrophotometry
Summary of the method: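 Recombinant MtInhA reaction at 25 °C in 100 mM Pipes pH 7.0, started by adding 2.2 μM enzyme and followed for 1 min. Substrate is DD-CoA, made from 2-trans-dodecenoic acid and CoA.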

[5] = test system: Klebsiella pneumoniae; experiment: Antibacterial activity against multidrug-resistant Klebsiella pneumoniae clinical isolates assessed as inhibition of bacterial growth at 20 uM by broth microdilution method; assay type: functional, organism-based; summary of the method: as §1
[6] = test system: Escherichia coli; experiment: Antibacterial activity against Escherichia coli ATCC 25922 assessed as inhibition of bacterial growth at 20 uM by broth microdilution method; assay type: functional, organism-based; summary of the method: as §1
[7] = biological target: T2, Enoyl-[acyl-carrier-protein] reductase [NADH] (Mycobacterium tuberculosis) (UniProt P9WGR1); experiment: Binding affinity to Mycobacterium tuberculosis InhA assessed as change in entropy at 250 uM in presence of NADH by fluorescence spectroscopy
T2 sequence (whole entry): T1 sequence (P9WGR1 whole entry)

[8] = biological target: T2, Enoyl-[acyl-carrier-protein] reductase [NADH] (Mycobacterium tuberculosis); experiment: Binding affinity to Mycobacterium tuberculosis InhA assessed as gibbs free energy change at 250 uM in presence of NADH by fluorescence spectroscopy
Summary of the method: (§2)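 Titration of pre-formed MtInhA:NADH complex (2 mL of 3 μM enzyme with 20 μM NADH), adding microliter aliquots of 250 μM ligand stock with dilution kept ≤1%. Intrinsic fluorescence read at 295 nm excitation, 310–500 nm emission. Temperatures 15, 20, 25 and 30 °C. KD is fitted to a hyperbolic isotherm. ΔH°, ΔS° and ΔG° come from van't Hoff analysis of KD across temperatures.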

[9] = test system: Mycobacterium tuberculosis; experiment: Antibacterial activity against pan-sensitive Mycobacterium tuberculosis H37Rv ATCC 27294 measured after 7 days by resazurin dye based assay; assay type: functional; conditions: H37Rv ATCC 27294, 168 h, time 7 day
Summary of the method: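 Resazurin reduction microplate assay (REMA) in Middlebrook 7H9 broth with 10% ADC and 5% DMSO. Compounds come from 2 mg/mL DMSO stocks and are 2-fold serially diluted, top concentration 0.08–40 μg/mL depending on solubility. MIC is the lowest concentration preventing the blue-to-pink colour change. Three independent experiments; the reported value is the modal or the highest value.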

[10] = Metabolic stability in rat liver microsomes assessed as intrinsic clearance at 2 uM measured upto 30 mins by HPLC/MS/MS analysis; assay type: ADME, Microsome; conditions: read-out: CLH
Summary of the method: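 Compounds at 2 μM incubated at 37 °C with 1 mg/mL rat liver microsomes containing NADPH. Parent compound consumption followed over time.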

[11] = Genotoxicity in human HepG2 cells assessed as induction of DNA damage at 1 to 5 uM incubated for 24 hrs by alkaline comet assay; assay type: toxicity, cell-based; conditions: hepg2, 24 h, dose 1-5 µM
Summary of the method: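 Alkaline comet assay in HepG2 cells seeded at 8 × 10⁴ cells/well. Exposure to 1 or 5 μM for 24 h. Lysis 48 h, alkali unwinding (300 mM NaOH, pH >13) 20 min at 4 °C, electrophoresis 20 min at 25 V, silver staining.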

[12] = test system: Mycobacterium tuberculosis; experiment: Antibacterial activity against Mycobacterium tuberculosis H37Rv ATCC 27294 infected in mouse RAW264.7 cells assessed as reduction in colony forming units at 5 uM measured after 5 days (reference value: 4.19 +/- 0.41); assay type: functional; conditions: time 5 day
[13] = biological target: T1, Enoyl-[acyl-carrier-protein] reductase [NADH]; experiment: Binding affinity to Mycobacterium tuberculosis InhA assessed as dissociation constant at 250 uM at 25 degreeC in presence of NADH by fluorescence spectroscopy; summary of the method: as §2
[14] = Chemical stability in 0.1 M NH4HCO3 solution at pH 9.1 assessed as reduction in parent compound at 1 to 10 uM measured after 24 hrs by HPLC-EM/MS analysis; assay type: physicochemical; conditions: dose 1-10 µM, read-out: Drug degradation
Summary of the method: (§3)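 Compounds at 1–10 μM incubated 24 h at 37 °C in three media: pH 1.2 (0.1 M HCl), pH 7.4 (PBS) and pH 9.1 (0.1 M NH4HCO3). Remaining parent compound quantified afterward.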

[15] = Chemical stability in PBS at pH 7.4 assessed as parent compound remaining at 1 to 10 uM measured after 24 hrs by HPLC-EM/MS analysis; assay type: physicochemical; conditions: dose 1-10 µM, read-out: Stability; summary of the method: as §3
[16] = Cytotoxicity against African green monkey Vero cells assessed as reduction in cell viability incubated for 72 hrs by neutral red uptake assay; assay type: toxicity, cell-based; conditions: chlorocebus sabaeus
Summary of the method: (§4)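 Cells grown in DMEM with 10% FBS. HepG2 seeded at 4 × 10³ and Vero at 2 × 10³ cells/well, 24 h before dosing. Compounds at 1, 5 and 20 μM in 1% DMSO for 72 h at 37 °C, 5% CO2. MTT readout: 5 mg/mL reagent for 4 h, absorbance at 595 nm. Neutral red readout: 25 μg/mL dye for 3 h, then acid-ethanol desorb. Viability is expressed relative to 1% DMSO controls.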

[17] = biological target: T2, Enoyl-[acyl-carrier-protein] reductase [NADH] (Mycobacterium tuberculosis); experiment: Binding affinity to Mycobacterium tuberculosis InhA assessed as change in enthalpy at 250 uM in presence of NADH by fluorescence spectroscopy
[18] = Permeability of compound at 10 uM measured after 5 hrs by PAMPA assay; assay type: ADME; conditions: read-out: permeability
Summary of the method: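 PAMPA: compounds at 10 μM in 2% DMSO added to a pH 7.4 donor phase, 5 h at room temperature. Receptor-side concentration (pH 7.4) measured to derive permeation rate. Alprenolol is the analytical control.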

[19] = Cytotoxicity against African green monkey Vero cells assessed as reduction in cell viability incubated for 72 hrs by MTT assay; assay type: toxicity, cell-based; conditions: chlorocebus sabaeus; summary of the method: as §4
[20] = Selectivity index, ratio of CC50 for human HepG2 cells by MTT assay to MIC for pan-sensitive Mycobacterium tuberculosis H37Rv ATCC 27294; assay type: toxicity; conditions: read-out: Selectivity Index

SMILES | Ki [1] [nM] | selectivity ratio [2] | Activity [3] | IC50 [4] [nM] | Activity [5] | Activity [6] | deltaS [7] [cal/mol/K] | deltaG [8] [kcal/mol] | MIC [9] [µM] | CLint scaled at 2 µM [10] [mL/min/kg] | Activity [11] | Activity [12] [log10CFU] | Kd [13] [nM] | degraded at 24 h, up to 10 µM [14] [%] | remaining at 24 h, up to 10 µM [15] [%] | CC50 at 72 h [16] [nM] | deltaH [17] [kcal/mol] | Papp at 5 h, 10 µM [18] [×10⁻⁶ cm/s] | CC50 at 72 h [19] [nM] | selectivity ratio [20]
Cc1cc(Nc2ccc(N3CCCCC3)cc2)c2cc(Br)ccc2n1 | 150 | 45.7 | inactive | 230 | inactive | inactive | -33.4 | -8.3 | 0.4 (≈ 0.159 µg/mL) | 36.2 | Non-Toxic | 2.74 | 810 | ~50 | 100 | 12200 | -18.3 | 3.16 | > 20000 | > 50
Cc1cc(Nc2ccc(N3CCCCC3)cc2)c2cc(Cl)ccc2n1 | 460 | 18.2 | inactive | 1100 | inactive | inactive | -49.8 | -8.3 | 0.9 (≈ 0.317 µg/mL) | 60.5 | Non-Toxic | 2.39 | 900 | > 75 | 100 | 11700 | -23.2 | 11.5 | 19200 | > 22.2
